# AF4-AF9 inh: blocks AF4 peptide binding to human AF9; hit rate 0.47% among 350,000; AlphaScreen, biotin-AF4 peptide binding to FLAG-AF9; AID 651704; P42568; inhibition, % at 10 µM;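 active = every replicate reaching a set inhibition limit, whatever the replicate mean, cut at about 25% in these data; inconclusive = mean inhibition reaches that limit but some replicates miss it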;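 note: 0% = plate neutral control median and 100% = total signal loss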
# RAD52 anneal inh: RAD52 (human) annealing inhibition. recombinant RAD52 DNA annealing, FRET fluorescence. inhibition, % at 18.7 µM. hit rate 0.46% among 360,000;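 active = every replicate showing at least 50% inhibition; inconclusive = mean inhibition at least 50% but not in every replicate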
# Casp6 inh: inhibitors of human caspase-6 | hit rate 0.53% among 350,000 | inhibition, % at 12.5 µM | AID 686996 | P55212 | purified caspase-6, Z-VEID-R110 cleavage fluorescence;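 active = mean inhibition across replicates at least about 35%, with every replicate also reaching that limit, limit read from the data; inconclusive = only one of the two criteria met; inactive = neither criterion met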;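 note: 0% = median of neutral control wells and 100% = no fluorescence left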
# S100A4 inh HTS: blocks human S100A4 binding to myosin IIA peptide; P26447; S100A4/TAMRA-MyoIIA peptide fluorescence polarization; inhibition, % at 10.7 µM; hit rate 0.14% among 360,000; AID 652163;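 active = mean inhibition of at least 70% across replicates, with every replicate also reaching that level; inconclusive = mean inhibition reaches 70% but some replicates fall short; inactive = mean inhibition below 70%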
#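 Test system – S100A4 monomer (human) · Compound – single-point compound testing · Schedule – 5 min incubation before reading · Probe or stimulus – TAMRA-labelled myosin IIA heavy-chain peptide probe, 5 nM · Benchmarks – neutral control DMSO, positive control TFP · Medium – Calcium-containing HEPES buffer, pH 7.2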
# XiGFP reactiv: reactivates the inactive X chromosome in mouse fibroblasts; activation, % at 7.58 µM; AID 743238; hit rate 0.055% among 360,000; XiGFP mouse fibroblasts, % GFP-positive cells imaging, 3 d; cells co-treated with 5-aza-dC sensitizer; scaled so ellipticine positive control = 100%;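 active = mean normalized replicate activation at least 10% and every replicate at or above 10%; inconclusive = only one of the two criteria met; inactive = mean below 10% and not all replicates reach 10%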;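 note: 0% = median of on-plate neutral control wells and 100% = ellipticine 6 µM median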
#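 assay system = SV40-immortalized XiGFP fibroblast cells, line 68-5-11 | buffer or medium = DMEM plus 5-aza-dC sensitizer | doses = single-point pinned compound dosing | times = 3-day compound exposure, then 15 min fixation at room temperature | benchmarks = positive control ellipticine, 6 µM final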
# RAD54 branch: blocks human RAD54 Holliday junction branch migration | Q92698 | FAM/BHQ fluorescence | inhibition, % at 10.4 µM | hit rate 0.14% among 360,000;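 active = mean normalized replicate activity at least 40 and at least half of replicates scoring 40 or more; inconclusive = only one of the two criteria met; inactive = mean below 40 and under half of replicates reaching 40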;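 note: 0% = median of neutral control wells and 100% = median of positive control wells; inhibitors cause a drop in the FAM fluorescence signal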
# Target sequence (Q92698 whole entry, looked up): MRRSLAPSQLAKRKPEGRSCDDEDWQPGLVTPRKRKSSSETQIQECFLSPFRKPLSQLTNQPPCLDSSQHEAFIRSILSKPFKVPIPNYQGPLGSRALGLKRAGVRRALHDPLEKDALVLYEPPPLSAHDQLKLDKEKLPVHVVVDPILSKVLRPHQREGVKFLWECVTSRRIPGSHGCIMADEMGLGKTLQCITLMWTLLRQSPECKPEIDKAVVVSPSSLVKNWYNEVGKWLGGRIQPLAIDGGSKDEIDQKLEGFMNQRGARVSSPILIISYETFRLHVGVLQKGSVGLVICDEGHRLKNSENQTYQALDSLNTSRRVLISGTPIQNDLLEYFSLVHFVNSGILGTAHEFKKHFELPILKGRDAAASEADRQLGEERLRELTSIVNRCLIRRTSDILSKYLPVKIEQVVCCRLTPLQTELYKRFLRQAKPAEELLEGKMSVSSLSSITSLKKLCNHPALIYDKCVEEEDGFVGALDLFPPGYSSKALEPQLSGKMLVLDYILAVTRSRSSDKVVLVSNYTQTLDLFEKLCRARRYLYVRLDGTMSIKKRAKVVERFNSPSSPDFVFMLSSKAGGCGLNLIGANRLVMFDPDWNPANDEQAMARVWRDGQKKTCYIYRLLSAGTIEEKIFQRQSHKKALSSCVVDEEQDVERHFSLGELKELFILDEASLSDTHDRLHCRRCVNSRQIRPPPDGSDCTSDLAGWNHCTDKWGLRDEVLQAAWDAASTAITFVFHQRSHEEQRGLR
# DNA binding: DNA binding artifact in Rad54 counter-screen | AID 651673 | Acridine orange-DNA displacement, fluorescence polarization, 20 min | AC50, µM (titrated, usually from 35 µM), without a hit: top-dose activity change, negative = DNA binding | hit rate 8% among 460 | shares compounds with RAD54 branch;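 active = signal drop giving an AC50 within twice the top valid tested concentration of each sample, actives reach about 35 µM in these data; inactive = activity opposite to expected, plus the rest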;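 note: polarization loss reports compound binding to salmon sperm DNA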
# AlphaScreen intf: AlphaScreen signal interference counter-screen hit; shares compounds with AF4-AF9 inh; signal luminescence; AC50, µM (top dose mostly 12 µM), for inactives: at the top dose activity change, negative = inhibition; hit rate 45% among 530; cut-off not given, nearly all actives have AC50 up to about 14 µM
# DNA binder FP: binds DNA, flagging false RAD52 inhibitor hits | shares compounds with RAD52 anneal inh | hit rate 8% among 1,000 | Salmon sperm DNA/acridine orange FP displacement, DNA binding | AC50, µM;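 active = fitted half-maximal concentration for signal loss at or below twice the highest dose tested, in every separate run, actives reach about 64 µM in these data; inconclusive = runs disagree, or flat partial signal loss, or poor fit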
# The depositor's hits bear a star; i = inactive; ? = inconclusive; / = not tested or not shown. An excerpt weighted towards active compounds, which were near 1.3% of everything screened.
SMILES,AF4-AF9 inh,RAD52 anneal inh,Casp6 inh,S100A4 inh HTS,XiGFP reactiv,RAD54 branch,DNA binding,DNA binder FP,others
O=C1c2cccc3cc([N+](=O)[O-])cc(c23)C(=O)N1CCN1CCCC1,-2,82*,2,-3,0,98*,34µM*,25µM*,
Cn1c(NC(=O)c2ccccc2F)cc(=O)n(C)c1=O,-10,-20,-4,-4,0,-20,/,/,
C[C@H](CO)N1C[C@H](C)[C@H](CN(C)Cc2ccc3c(c2)OCO3)Oc2ncc(/C=C/c3ccccc3)cc2C1=O,3,5,0,4,0,-8,/,/,
CCCCOc1ccc2c(c1)C(=O)c1cc(O)ccc1-2,33*,-8,3,-5,0,/,/,/,AlphaScreen intf=-2%
C[C@H]1CN([C@@H](C)CO)C(=O)c2cccc(NS(=O)(=O)c3ccccc3)c2O[C@@H]1CN(C)C(=O)NC1CCCCC1,-2,6,0,-7,-1,13,/,/,
Nc1cc2c3c(cccc3c1)C(=O)N(CCN1CCCC1)C2=O,2,3,-9,-7,9,90*,28µM*,/,
Cc1cccn2c(=O)c3cc(C(=O)NCCN4CCOCC4)c(=N)n(CCCN4CCOCC4)c3nc12,-2,78*,-32,-7,0,92*,8%,i,
Cc1cc(N2CCN(C)CC2)nc2ccc(NC(=S)NCCCN3CCN(C)CC3)cc12,4,82*,-65,-25,0,78*,-6%,i,
C/C(=N\Nc1nc2ccccc2[nH]1)c1ccc2c(c1)OCO2,33*,-12,3,6,0,22,/,/,AlphaScreen intf=-34%
COc1ncccc1-c1cc2nc(NCCCN(C)C)n(C)c(=O)c2s1,4,75*,-14,-1,0,90*,-19%,63µM*,
CCN1CCN(c2ccc(Nc3ccnc4ccccc34)cc2)CC1,20,95*,-47,2,0,78*,-12%,i,
CCOC(=O)c1c(-c2ccccc2)oc2ccc(OCC(O)CN(C)C)cc12 (stereo not given),14,43,-49,-4,0,32,/,i,
CCCNC(=O)c1cc2c(c(-c3cccc(-c4cccc(F)c4)c3)n1)[C@H](CCO)N([S@@](=O)C(C)(C)C)C2,3,3,-3,-18,/,-1,/,/,
COC(=O)c1c(NC(=O)c2ccc(S(=O)(=O)N3CC(C)OC(C)C3)cc2)sc2c1CCN(C)C2 (stereo not given),-2,51*,-4,-5,6,50*,16%,i,
COc1ccc(NC(=O)Nc2ccc3c(c2)C(=O)N([C@@H](C)CO)C[C@H](C)[C@@H](CN(C)S(=O)(=O)c2ccc(OC)cc2)OCCCC[C@H](C)O3)cc1,/,/,/,/,0,3,/,/,
CC(C)NC(=O)N[C@@H]1CC[C@@H](CCNC(=O)C2CC2)O[C@@H]1CO,-2,6,0,1,0,-6,/,/,
COc1ccc(-c2cc3nc(NCCN4CCCC4)n(C)c(=O)c3s2)cc1OC,9,84*,-73,1,0,70*,0%,i,
COc1cccc(-c2cc3nc(NCCCN(C)C)n(C)c(=O)c3s2)c1,4,79*,-31,-7,0,62*,-2%,?,
C[C@@H]1CN([C@H](C)CO)C(=O)c2cc(NC(=O)Cc3ccccc3)ccc2O[C@@H](C)CCCCO[C@H]1CN(C)S(=O)(=O)c1cn(C)cn1,/,/,/,/,0,2,/,/,
CN(C)C(=O)[C@@H]1[C@@H](CO)[C@@H]2Cn3c(ccc(C4=CCCCC4)c3=O)[C@H]1N2Cc1ccccc1F,0,-6,-1,10,0,-13,/,/,
CC(C)NC(=O)N(C)C[C@H]1Oc2ccc(NC(=O)Cn3cnnn3)cc2C(=O)N([C@H](C)CO)C[C@H]1C,/,/,/,/,0,/,/,/,
C[C@@H]1CN([C@H](C)CO)C(=O)Cc2cc(NS(=O)(=O)c3ccccc3)ccc2O[C@@H]1CN(C)CC1CC1,3,16,-2,54,-1,18,/,/,
CCN(CC)CCCNC(=O)c1ccc2c3n(nc2c1)-c1ccc(Cl)cc1CO3,10,65*,-1,3,0,52*,-4%,i,
COc1ccc(NC(=O)N(C)C[C@H]2Oc3ncc(C#CCC(C)C)cc3C(=O)N([C@@H](C)CO)C[C@@H]2C)cc1,-12,-7,-1,3,-1,3,/,/,
CN(C)CCCNc1nc2cc(-c3ccc4c(ccn4C)c3)sc2c(=O)n1C,8,96*,-114,3,0,54*,0%,i,
SMILES,AF4-AF9 inh,RAD52 anneal inh,Casp6 inh,S100A4 inh HTS,XiGFP reactiv,RAD54 branch,DNA binding,DNA binder FP,others
COc1ccc([C@H]2C/C=C\C[C@@H](c3cccc(Cl)c3)NC(=O)[C@H](c3ccccc3)CC(=O)N2)c(OC)c1,/,/,/,/,0,/,/,/,
Cc1cc(C)c2sc(N(CCCN(C)C)C(=O)c3ccc(S(=O)(=O)N4CCCc5ccccc54)cc3)nc2c1,56*,39,-19,-2,0,0,/,/,AlphaScreen intf=-18%
COCC(=O)Nc1ccc2c(c1)C(=O)N(C)[C@H]1CC[C@H](CC(=O)NCCc3ccncc3)O[C@@H]1CO2,/,/,/,/,0,/,/,/,
CCN(CCCNc1cc2c(c(N)c1S(=O)(=O)O)C(=O)c1ccccc1C2=O)c1ccccc1,61*,-52,15,13,0,-3,/,/,AlphaScreen intf=7.6µM*
CCN(CC)Cc1cc2[nH]c3c4ccc(Cl)cc4ncc3c2cc1OC,12,102*,-29,-5,0,101*,6%,i,
COc1ccc(NC(=O)c2ccc(-c3ccc(-c4noc(C)n4)cc3C)cc2)cc1N1CCN(C)CC1,38*,101*,/,-11,3,54*,3%,i,AlphaScreen intf=12µM*
Cc1ccc2nc3c(c(N)c2c1)CCN3C,-1,42,2,0,0,61*,-10%,i,
C[C@@H]1CCCCO[C@H](CN(C)C(=O)Nc2ccccc2)[C@@H](C)CN([C@@H](C)CO)C(=O)c2cc(NC(=O)c3ccccc3)ccc2O1,3,-27,0,-7,0,-2,/,/,
C[C@@H]1CN([C@H](C)CO)C(=O)c2cc(NC(=O)Nc3ccccc3)ccc2O[C@@H](C)CCCCO[C@@H]1CN(C)Cc1ccc(C(F)(F)F)cc1,/,/,/,/,1,-14,/,/,
CCN(CC)CCCN(C(=O)c1ccco1)c1nc(-c2ccc(Cl)cc2)cs1,26*,79*,0,-7,0,59*,6%,i,
Cc1ccc(S(=O)(=O)Nc2ccc(Br)cc2C(NCC(=O)O)c2ccccc2)cc1 (stereo not given),/,/,/,/,0,-7,/,/,
CN1CCCN(c2cc(-c3ccc4ccccc4c3)nc3ccnn23)CC1,9,104*,-55,139*,0,64*,-4%,i,

# Screens: PubChem, Broad Institute
